From ChEMBL document CHEMBL1629601, “In vitro susceptibility of field isolates of Leishmania donovani to Miltefosine and amphotericin B: correlation with sodium antimony gluconate susceptibility and implications for treatment in areas of endemicity” (2009)
Values after ≈ are worked out from the molar mass of the structure shown.

Legend:
Type in all cases: functional
[1] = system: Leishmania donovani; assay: Decrease in LdRoS3 gene expression in Leishmania donovani K80 by RT-PCR method
Outline: (§1)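 VL field isolates of L. donovani. Transcript levels of LdMT or LdRos3 were measured by real-time RT-PCR with SYBR green and analysed by the 2−ΔΔCt method. The expression index is the ratio of gene expression to that of the standard L. donovani strain LdAG83, and a decrease is relative to LdAG83. Values are means of three independent experiments.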

[2] = system: Leishmania donovani; assay: Decrease in LdMT gene expression in Leishmania donovani K111 by RT-PCR method
Outline: (§2)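 LdMT transcript levels were measured by real-time RT-PCR with SYBR green and analysed by the 2−ΔΔCt method. They are expressed as an expression index, the ratio relative to reference strain LdAG83, and are the mean of three independent experiments.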

[3] = system: Leishmania donovani; assay: Decrease in LdRoS3 gene expression in Leishmania donovani K111 by RT-PCR method; outline: as §1
[4] = system: Leishmania donovani; assay: Decrease in LdMT gene expression in Leishmania donovani K132 by RT-PCR method; outline: as §2
[5] = system: Leishmania donovani; assay: Decrease in LdMT gene expression in Leishmania donovani K133 by RT-PCR method; outline: as §2
[6] = system: Leishmania donovani; assay: Decrease in LdRoS3 gene expression in Leishmania donovani K133 by RT-PCR method; outline: as §1
[7] = system: Leishmania donovani; assay: Decrease in LdMT gene expression in Leishmania donovani K135 by RT-PCR method; outline: as §2
[8] = system: Leishmania donovani; assay: Decrease in LdMT gene expression in Leishmania donovani K80 by RT-PCR method; outline: as §1
[9] = system: Leishmania donovani; assay: Decrease in LdRoS3 gene expression in Leishmania donovani K216 by RT-PCR method; outline: as §1
[10] = system: Leishmania donovani; assay: Decrease in LdRoS3 gene expression in Leishmania donovani K435 by RT-PCR method; outline: as §1
[11] = system: Leishmania donovani; assay: Decrease in LdRoS3 gene expression in Leishmania donovani K59M20 by RT-PCR method
Outline: (§3)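 MIL-resistant M20 parasites were generated by raising the MIL concentration stepwise up to 20 μg/ml. LdMT or LdRos3 expression was quantified by real-time RT-PCR (SYBR green, 2−ΔΔCt method) and reported as an expression index, the ratio to the standard strain LdAG83. A decrease is relative to LdAG83. Values are means of three independent experiments.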

[12] = system: Leishmania donovani; assay: Decrease in LdMT gene expression in Leishmania donovani K417M20 by RT-PCR method; outline: as §3
[13] = system: Leishmania donovani; assay: Decrease in LdRoS3 gene expression in Leishmania donovani K417M20 by RT-PCR method; outline: as §3
[14] = system: Leishmania donovani; assay: Antimicrobial activity against Leishmania donovani K417M20 amastigote; conditions: read-out: ED50 (the source's name)
[15] = system: Leishmania donovani; assay: Antimicrobial activity against Leishmania donovani K417M20 promastigote; conditions: read-out: ED50 (the source's name)
[16] = system: Leishmania donovani; assay: Antimicrobial activity against Leishmania donovani K135 amastigote; conditions: read-out: ED50 (the source's name)
[17] = system: Leishmania donovani; assay: Antimicrobial activity against Leishmania donovani K498 promastigote; conditions: read-out: ED50 (the source's name)
[18] = system: Leishmania donovani; assay: Antimicrobial activity against Leishmania donovani K481 amastigote; conditions: read-out: ED50 (the source's name)
[19] = system: Leishmania donovani; assay: Antimicrobial activity against Leishmania donovani K481 promastigote; conditions: read-out: ED50 (the source's name)
[20] = system: Leishmania donovani; assay: Antimicrobial activity against Leishmania donovani K439 promastigote; conditions: read-out: ED50 (the source's name)
[21] = system: Leishmania donovani; assay: Antimicrobial activity against Leishmania donovani K429 promastigote; conditions: read-out: ED50 (the source's name)
[22] = system: Leishmania donovani; assay: Antimicrobial activity against Leishmania donovani K429 amastigote; conditions: read-out: ED50 (the source's name)
[23] = system: Leishmania donovani; assay: Antimicrobial activity against Leishmania donovani K417 amastigote; conditions: read-out: ED50 (the source's name)
[24] = system: Leishmania donovani; assay: Antimicrobial activity against Leishmania donovani K417 promastigote; conditions: read-out: ED50 (the source's name)
[25] = system: Leishmania donovani; assay: Antimicrobial activity against Leishmania donovani K192 amastigote; conditions: read-out: ED50 (the source's name)
[26] = system: Leishmania donovani; assay: Antimicrobial activity against Leishmania donovani K131 promastigote; conditions: read-out: ED50 (the source's name)
[27] = system: Leishmania donovani; assay: Antimicrobial activity against Leishmania donovani K149 amastigote; conditions: read-out: ED50 (the source's name)
[28] = system: Leishmania donovani; assay: Antimicrobial activity against Leishmania donovani K131 amastigote; conditions: read-out: ED50 (the source's name)
[29] = system: Leishmania donovani; assay: Antimicrobial activity against Leishmania donovani K59 amastigote; conditions: read-out: ED50 (the source's name)
[30] = system: Leishmania donovani; assay: Antimicrobial activity against Leishmania donovani LdAG83 promastigote; conditions: read-out: ED50 (the source's name)
[31] = system: Leishmania donovani; assay: Antimicrobial activity against Leishmania donovani K516 promastigote; conditions: read-out: ED50 (the source's name)
[32] = system: Leishmania donovani; assay: Antimicrobial activity against Leishmania donovani K516 amastigote; conditions: read-out: ED50 (the source's name)
[33] = system: Leishmania donovani; assay: Antimicrobial activity against Leishmania donovani K509 amastigote; conditions: read-out: ED50 (the source's name)
[34] = system: Leishmania donovani; assay: Antimicrobial activity against Leishmania donovani K509 promastigote; conditions: read-out: ED50 (the source's name)
[35] = system: Leishmania donovani; assay: Antimicrobial activity against Leishmania donovani K80 amastigote; conditions: read-out: ED50 (the source's name)
[36] = system: Leishmania donovani; assay: Antimicrobial activity against Leishmania donovani K111 amastigote; conditions: read-out: ED50 (the source's name)
[37] = system: Leishmania donovani; assay: Antimicrobial activity against Leishmania donovani K111 promastigote; conditions: read-out: ED50 (the source's name)
[38] = system: Leishmania donovani; assay: Antimicrobial activity against Leishmania donovani K132 amastigote; conditions: read-out: ED50 (the source's name)
[39] = system: Leishmania donovani; assay: Antimicrobial activity against Leishmania donovani K133 amastigote; conditions: read-out: ED50 (the source's name)
[40] = system: Leishmania donovani; assay: Antimicrobial activity against Leishmania donovani K135 promastigote; conditions: read-out: ED50 (the source's name)
[41] = system: Leishmania donovani; assay: Antimicrobial activity against Leishmania donovani K216 amastigote; conditions: read-out: ED50 (the source's name)
[42] = system: Leishmania donovani; assay: Antimicrobial activity against Leishmania donovani K435 amastigote; conditions: read-out: ED50 (the source's name)
[43] = system: Leishmania donovani; assay: Antimicrobial activity against Leishmania donovani K435 promastigote; conditions: read-out: ED50 (the source's name)
[44] = system: Leishmania donovani; assay: Antimicrobial activity against Leishmania donovani K59M20 amastigote; conditions: read-out: ED50 (the source's name)
[45] = system: Leishmania donovani; assay: Decrease in LdRoS3 gene expression in Leishmania donovani K59 by RT-PCR method; outline: as §1
[46] = system: Leishmania donovani; assay: Decrease in LdRoS3 gene expression in Leishmania donovani K131 by RT-PCR method; outline: as §1
[47] = system: Leishmania donovani; assay: Decrease in LdRoS3 gene expression in Leishmania donovani K149 by RT-PCR method; outline: as §1
[48] = system: Leishmania donovani; assay: Decrease in LdMT gene expression in Leishmania donovani K192 by RT-PCR method; outline: as §1
[49] = system: Leishmania donovani; assay: Decrease in LdRoS3 gene expression in Leishmania donovani K192 by RT-PCR method; outline: as §1
[50] = system: Leishmania donovani; assay: Decrease in LdMT gene expression in Leishmania donovani K251 by RT-PCR method; outline: as §1
[51] = system: Leishmania donovani; assay: Decrease in LdRoS3 gene expression in Leishmania donovani K251 by RT-PCR method; outline: as §1
[52] = system: Leishmania donovani; assay: Decrease in LdMT gene expression in Leishmania donovani K417 by RT-PCR method; outline: as §1
[53] = system: Leishmania donovani; assay: Decrease in LdRoS3 gene expression in Leishmania donovani K417 by RT-PCR method; outline: as §1
[54] = system: Leishmania donovani; assay: Decrease in LdMT gene expression in Leishmania donovani K429 by RT-PCR method; outline: as §1
[55] = system: Leishmania donovani; assay: Decrease in LdMT gene expression in Leishmania donovani K439 by RT-PCR method; outline: as §1
[56] = system: Leishmania donovani; assay: Decrease in LdRoS3 gene expression in Leishmania donovani K439 by RT-PCR method; outline: as §1
[57] = system: Leishmania donovani; assay: Decrease in LdMT gene expression in Leishmania donovani K498 by RT-PCR method; outline: as §1
[58] = system: Leishmania donovani; assay: Decrease in LdRoS3 gene expression in Leishmania donovani K498 by RT-PCR method; outline: as §1
[59] = system: Leishmania donovani; assay: Decrease in LdMT gene expression in Leishmania donovani K516 by RT-PCR method; outline: as §1
[60] = system: Leishmania donovani; assay: Decrease in LdRoS3 gene expression in Leishmania donovani K516 by RT-PCR method; outline: as §1

In the case of CCCCCCCCCCCCCCCCOP(=O)([O-])OCC[N+](C)(C)C [MILTEFOSINE], the “fold change (FC)” value [1] is reported as 1.71, the “fold change (FC)” value [2] is reported as 3.4 and the “fold change (FC)” value [3] is reported as 5.26. For the same compound, the “fold change (FC)” value [4] was 5.5, the “fold change (FC)” value [5] was 1.5 and the “fold change (FC)” value [6] was 4.52. For the same compound, the “fold change (FC)” value [7] was 2.86, the “fold change (FC)” value [8] was 1.24 and the “fold change (FC)” value [9] was 9.43. For the same compound, the “fold change (FC)” value [10] was 4.76, the “fold change (FC)” value [11] was 100 and the “fold change (FC)” value [12] was 11.3. The “fold change (FC)” value [13] was 100, the EC50 [14] was greater than 15 µg/mL and the EC50 [15] was greater than 15 µg/mL. It also gave an EC50 [16] of 0.72 µg/mL (≈ 1.77 µM), an EC50 [17] of 1.32 µg/mL (≈ 3.24 µM) and an EC50 [18] of 2.32 µg/mL (≈ 5.69 µM). The EC50 [19] was 1.9 µg/mL (≈ 4.66 µM), the EC50 [20] was 0.87 µg/mL (≈ 2.13 µM) and the EC50 [21] was 1.26 µg/mL (≈ 3.09 µM). For the same compound, the EC50 [22] was 1.24 µg/mL (≈ 3.04 µM), the EC50 [23] was 1.9 µg/mL (≈ 4.66 µM) and the EC50 [24] was 1.72 µg/mL (≈ 4.22 µM). The EC50 [25] was 1.99 µg/mL (≈ 4.88 µM), the EC50 [26] was 0.63 µg/mL (≈ 1.55 µM) and the EC50 [27] was 1.57 µg/mL (≈ 3.85 µM). It also gave an EC50 [28] of 0.51 µg/mL (≈ 1.25 µM), an EC50 [29] of 1.86 µg/mL (≈ 4.56 µM) and an EC50 [30] of 1.05 µg/mL (≈ 2.58 µM). The EC50 [31] was 1.62 µg/mL (≈ 3.97 µM), the EC50 [32] was 2.02 µg/mL (≈ 4.96 µM) and the EC50 [33] was 2.16 µg/mL (≈ 5.3 µM). The EC50 [34] was 1.94 µg/mL (≈ 4.76 µM), the EC50 [35] was 1.32 µg/mL (≈ 3.24 µM) and the EC50 [36] was 0.85 µg/mL (≈ 2.09 µM). For the same compound, the EC50 [37] was 0.47 µg/mL (≈ 1.15 µM), the EC50 [38] was 0.48 µg/mL (≈ 1.18 µM) and the EC50 [39] was 0.93 µg/mL (≈ 2.28 µM). For the same compound, the EC50 [40] was 0.86 µg/mL (≈ 2.11 µM), the EC50 [41] was 0.91 µg/mL (≈ 2.23 µM) and the EC50 [42] was 1.08 µg/mL (≈ 2.65 µM). The EC50 [43] was 1.16 µg/mL (≈ 2.85 µM), the EC50 [44] was greater than 15 µg/mL and the “fold change (FC)” value [45] was 4.06. The “fold change (FC)” value [46] was 11.1, the “fold change (FC)” value [47] was 7.69 and the “fold change (FC)” value [48] was 0.23. The “fold change (FC)” value [49] was 1.9, the “fold change (FC)” value [50] was 7.68 and the “fold change (FC)” value [51] was 52.63. The “fold change (FC)” value [52] was 1.88, the “fold change (FC)” value [53] was 5.02 and the “fold change (FC)” value [54] was 1.26. For the same compound, the “fold change (FC)” value [55] was 4.76, the “fold change (FC)” value [56] was 3.12 and the “fold change (FC)” value [57] was 1.38. The “fold change (FC)” value [58] was 7.63, the “fold change (FC)” value [59] was 8 and the “fold change (FC)” value [60] was 83.33.
